Data: ChEMBL document CHEMBL4049451, “Exploring the Role of N6-Substituents in Potent Dual Acting 5'-C-Ethyltetrazolyladenosine Derivatives: Synthesis, Binding, Functional Assays, and Antinociceptive Effects in Mice ∇” (J Med Chem, 2017)
pEC50, pKi: −log10 of the molar value.

Legend:
Adenosine receptor A3 [1] = target: T1, Adenosine receptor A3 (Rattus norvegicus, UniProt P28647); assay: Displacement of [3H]NECA from recombinant rat adenosine A3 receptor expressed in CHO cell membranes after 3 hrs by microbeta scintillation counting
T1 sequence (P28647 whole entry): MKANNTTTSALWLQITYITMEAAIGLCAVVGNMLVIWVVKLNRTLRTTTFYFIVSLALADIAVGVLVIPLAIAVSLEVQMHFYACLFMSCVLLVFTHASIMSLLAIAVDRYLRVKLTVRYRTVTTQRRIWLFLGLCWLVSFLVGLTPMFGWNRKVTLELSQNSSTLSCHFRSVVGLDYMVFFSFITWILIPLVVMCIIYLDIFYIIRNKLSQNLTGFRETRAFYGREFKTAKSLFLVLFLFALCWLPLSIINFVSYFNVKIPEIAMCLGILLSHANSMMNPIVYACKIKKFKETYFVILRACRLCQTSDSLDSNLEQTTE
Outline: (§1)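 CHO membranes with stable human A1, A2A, A3 or rat A3 (1000g then 100 000g spin, stored -80 °C). Competition: hA1 1 nM [3H]CCPA, nonspecific with 1 mM theophylline; hA2A 10 nM [3H]NECA; hA3 1 nM [3H]HEMADO; rA3 30 nM [3H]NECA; latter three nonspecific with 100 μM R-PIA.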

[2] = target: Adenosine receptors; A1 & A3 (Homo sapiens) (UniProt P30542+P0DMS8); assay: Selectivity ratio of Ki for recombinant human adenosine A3 receptor expressed in CHO cell membranes to Ki for recombinant human adenosine A1 receptor expressed in CHO cell membranes; type: cell-based; outline: as §1
Adenosine receptor A2a [3] = target: T2, Adenosine receptor A2a (Homo sapiens, UniProt P29274); assay: Agonist activity at recombinant human adenosine A2A receptor expressed in CHO cell membranes assessed as stimulation of adenylyl cyclase activity relative to NECA; type: functional, cell-based
T2 sequence (P29274 whole entry): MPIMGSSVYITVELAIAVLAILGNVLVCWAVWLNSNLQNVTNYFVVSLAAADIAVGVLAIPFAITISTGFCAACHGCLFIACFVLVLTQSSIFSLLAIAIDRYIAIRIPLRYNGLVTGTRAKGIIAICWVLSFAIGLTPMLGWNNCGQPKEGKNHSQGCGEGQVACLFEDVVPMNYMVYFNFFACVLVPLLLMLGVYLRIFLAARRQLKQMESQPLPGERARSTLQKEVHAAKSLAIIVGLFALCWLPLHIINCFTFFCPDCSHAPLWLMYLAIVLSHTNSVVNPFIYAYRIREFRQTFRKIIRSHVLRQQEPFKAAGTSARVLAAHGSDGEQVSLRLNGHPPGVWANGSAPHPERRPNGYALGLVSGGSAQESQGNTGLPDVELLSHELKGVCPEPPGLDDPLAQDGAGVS
Outline: (§2)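 hA2A or hA2B in CHO cell membranes (one high-speed spin, pellet in 50 mM Tris/HCl pH 7.4, used immediately); agonist stimulation of adenylyl cyclase gives EC50; partial agonism judged as efficacy against 100 μM NECA as full agonist. Geometric means, 95% confidence intervals, n = 3.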

Adenosine receptor A1 [4] = target: T3, Adenosine receptor A1 (Homo sapiens, UniProt P30542); assay: Agonist activity at recombinant human adenosine A1 receptor expressed in CHO cell membranes assessed as inhibition of forskolin-stimulated adenylyl cyclase activity after 10 mins in presence of [alpha-32P]ATP; type: functional, cell-based
T3 sequence (P30542 whole entry): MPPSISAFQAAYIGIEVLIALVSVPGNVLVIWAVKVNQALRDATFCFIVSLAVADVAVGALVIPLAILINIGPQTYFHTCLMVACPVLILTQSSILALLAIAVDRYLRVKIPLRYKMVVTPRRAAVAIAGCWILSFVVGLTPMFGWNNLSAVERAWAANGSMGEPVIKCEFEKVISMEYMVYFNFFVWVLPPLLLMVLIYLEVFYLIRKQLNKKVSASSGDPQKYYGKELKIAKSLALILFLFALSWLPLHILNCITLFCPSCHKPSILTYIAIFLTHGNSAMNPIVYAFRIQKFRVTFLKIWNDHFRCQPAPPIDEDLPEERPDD
Outline: (§3)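 hA1 in CHO cell membranes (single high-speed spin, resuspended in 50 mM Tris/HCl pH 7.4, used immediately); agonist inhibition of forskolin-stimulated adenylyl cyclase; efficacy relative to CCPA as reference full agonist (100%). Geometric means with 95% confidence intervals, n = 3.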

Adenosine receptor A3 [5] = target: T4, Adenosine receptor A3 (Homo sapiens, UniProt P0DMS8); assay: Displacement of [3H]HEMADO from recombinant human adenosine […] receptor expressed in CHO cell membranes after 3 hrs by microbeta scintillation counting; outline: as §1
T4 sequence (P0DMS8 whole entry): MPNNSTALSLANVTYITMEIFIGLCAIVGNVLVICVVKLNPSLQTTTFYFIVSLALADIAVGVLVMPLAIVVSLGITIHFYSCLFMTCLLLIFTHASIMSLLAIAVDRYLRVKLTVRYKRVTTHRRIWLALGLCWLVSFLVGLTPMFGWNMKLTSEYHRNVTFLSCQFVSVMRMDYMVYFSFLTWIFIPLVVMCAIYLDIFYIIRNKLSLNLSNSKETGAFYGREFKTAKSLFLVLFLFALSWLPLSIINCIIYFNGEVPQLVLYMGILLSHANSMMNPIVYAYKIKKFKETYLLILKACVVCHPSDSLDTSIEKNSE

[6] = target: T5, Adenosine receptor A1 (Homo sapiens) (UniProt P30542); assay: Agonist activity at recombinant human adenosine A1 receptor expressed in CHO cell membranes assessed as inhibition of forskolin-stimulated adenylyl cyclase activity after 10 mins relative to CCPA; type: functional, cell-based; outline: as §3
T5 sequence (whole entry): T3 sequence (P30542 whole entry)

Adenosine receptor A2a [7] = target: T2, Adenosine receptor A2a; assay: Displacement of [3H]NECA from recombinant human adenosine A2A receptor expressed in CHO cell membranes after 3 hrs by microbeta scintillation counting; outline: as §1
Homo sapiens [8] = organism: Homo sapiens; assay: Selectivity ratio of Ki for recombinant human adenosine A2A receptor expressed in CHO cell membranes to Ki for recombinant human adenosine A1 receptor expressed in CHO cell membranes; type: cell-based; outline: as §1
Adenosine receptor A2b = target: T6, Adenosine receptor A2b (Homo sapiens, UniProt P29275); assay: Agonist activity at recombinant human adenosine A2B receptor expressed in CHO cell membranes assessed as stimulation of adenylyl cyclase activity by [alpha-32P]ATP assay; type: functional, cell-based; outline: as §2
T6 sequence (P29275 whole entry): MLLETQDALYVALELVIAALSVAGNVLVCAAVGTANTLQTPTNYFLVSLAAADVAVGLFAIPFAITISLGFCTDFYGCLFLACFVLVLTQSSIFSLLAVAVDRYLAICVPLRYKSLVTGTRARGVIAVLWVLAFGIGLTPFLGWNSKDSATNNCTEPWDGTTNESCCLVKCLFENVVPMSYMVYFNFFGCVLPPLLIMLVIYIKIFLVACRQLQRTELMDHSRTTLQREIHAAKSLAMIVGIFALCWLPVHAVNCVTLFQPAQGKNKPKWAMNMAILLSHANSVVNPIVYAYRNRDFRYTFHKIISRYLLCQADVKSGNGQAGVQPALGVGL

Adenosine receptor A1 [9] = target: T3, Adenosine receptor A1; assay: Displacement of [3H]CCPA from recombinant human adenosine A1 receptor expressed in CHO cell membranes after 3 hrs by microbeta scintillation counting; outline: as §1
Adenosine receptor A3 [10] = target: T4, Adenosine receptor A3; assay: Antagonist activity at recombinant human adenosine A3 receptor expressed in CHO cell membranes assessed as reversal of NECA-mediated inhibition of adenylyl cyclase activity after 10 mins by [alpha-32P]ATP assay; type: functional, cell-based
Homo sapiens [11] = organism: Homo sapiens; assay: Selectivity ratio of Ki for recombinant human adenosine A2A receptor expressed in CHO cell membranes to Ki for recombinant human adenosine A3 receptor expressed in CHO cell membranes; type: cell-based; outline: as §1
Adenosine receptor A2a [12] = target: T2, Adenosine receptor A2a; assay: Agonist activity at recombinant human adenosine A2A receptor expressed in CHO cell membranes assessed as stimulation of adenylyl cyclase activity by [alpha-32P]ATP assay; type: functional, cell-based; outline: as §2
[13] = target: T7, Adenosine receptor A2b (Homo sapiens) (UniProt P29275); assay: Agonist activity at recombinant human adenosine A2B receptor expressed in CHO cell membranes assessed as stimulation of adenylyl cyclase activity relative to NECA; type: functional, cell-based; outline: as §2
T7 sequence (whole entry): T6 sequence (P29275 whole entry)

pKi (Adenosine receptor A3 [1])	Ratio Ki [2]	Efficacy (Adenosine receptor A2a [3]) [%]	pEC50 (Adenosine receptor A1 [4])	pKi (Adenosine receptor A3 [5])	Efficacy [6] [%]	pKi (Adenosine receptor A2a [7])	pEC50 (Adenosine receptor A2b)	pKi (Adenosine receptor A1 [9])	pEC50 (Adenosine receptor A3 [10])	pEC50 (Adenosine receptor A2a [12])	Efficacy [13] [%]	SMILES	Ratio Ki (Homo sapiens [8])	Ratio Ki (Homo sapiens [11])
–	0.13	> 90	6.62	9.09	> 90	6.62	5.65	8.22	7.50	7.50	> 90	CCn1nnc([C@H]2O[C@@H](n3cnc4c(NCc5cccc(F)c5)nc(Cl)nc43)[C@H](O)[C@@H]2O)n1	40	299
–	0.19	> 90	7.14	9.46	> 90	7.24	5.78	8.75	8.02	7.88	> 90	CCn1nnc([C@H]2O[C@@H](n3cnc4c(NCc5cccc(Br)c5)nc(Cl)nc43)[C@H](O)[C@@H]2O)n1	32	171
–	0.14	> 90	6.94	9.41	> 90	6.96	5.62	8.57	8.12	7.80	> 90	CCn1nnc([C@H]2O[C@@H](n3cnc4c(NCc5cccc(Cl)c5)nc(Cl)nc43)[C@H](O)[C@@H]2O)n1	40	282
–	0.29	> 90	6.27	8.29	> 90	6.06	< 4.52	7.75	6.98	7.02	> 90	CCn1nnc([C@H]2O[C@@H](n3cnc4c(NCc5ccc(Cl)cc5F)nc(Cl)nc43)[C@H](O)[C@@H]2O)n1	50	170

The next lines start with the compound.

SMILES	pKi (Adenosine receptor A3 [1])	Ratio Ki [2]	Efficacy (Adenosine receptor A2a [3]) [%]	pEC50 (Adenosine receptor A1 [4])	pKi (Adenosine receptor A3 [5])	Efficacy [6] [%]	pKi (Adenosine receptor A2a [7])	pEC50 (Adenosine receptor A2b)	pKi (Adenosine receptor A1 [9])	pEC50 (Adenosine receptor A3 [10])	pEC50 (Adenosine receptor A2a [12])	Efficacy [13] [%]	Ratio Ki (Homo sapiens [8])	Ratio Ki (Homo sapiens [11])
CCn1nnc([C@H]2O[C@@H](n3cnc4c(NC)nc(Cl)nc43)[C@H](O)[C@@H]2O)n1	6.22	–	–	–	–	–	–	–	–	–	–	–	–	–
CCn1nnc([C@H]2O[C@@H](n3cnc4c(Nc5ccc(Cl)cc5F)ncnc43)[C@H](O)[C@@H]2O)n1	7.67	–	–	–	–	–	–	–	–	–	–	–	–	–
CCn1nnc([C@H]2O[C@@H](n3cnc4c(NC5CC5)nc(Cl)nc43)[C@H](O)[C@@H]2O)n1	–	0.86	–	8.14	9.34	–	6.56	6.17	9.27	7.85	7.67	–	509 to 510	596
CCn1nnc([C@H]2O[C@@H](n3cnc4c(NCC5CC5)nc(Cl)nc43)[C@H](O)[C@@H]2O)n1	–	0.66	> 90	8.14	9.50	> 90	6.48	5.71	9.34	7.84	7.54	> 90	725	1100
CCn1nnc([C@H]2O[C@@H](n3cnc4c(N)nc(Cl)nc43)[C@H](O)[C@@H]2O)n1	6.67	–	–	–	–	–	–	–	–	–	–	–	–	–
CCn1nnc([C@H]2O[C@@H](n3cnc4c(NCc5ccco5)nc(Cl)nc43)[C@H](O)[C@@H]2O)n1	–	0.17	> 90	6.47	8.88	> 90	6.18	5.59	8.12	7.28	7.22	> 90	87	506
CCn1nnc([C@H]2O[C@@H](n3cnc4c(NCc5cccs5)nc(Cl)nc43)[C@H](O)[C@@H]2O)n1	–	0.26	> 90	6.65	8.80	> 90	6.54	5.67	8.22	7.35	7.42	> 90	47	180
CCn1nnc([C@H]2O[C@@H](n3cnc4c(N)ncnc43)[C@H](O)[C@@H]2O)n1	6.64	–	–	–	–	–	–	–	–	–	–	–	–	–
